In article PMC4942345 (Organic & biomolecular chemistry, 2016):
Where a SMILES comes first, the peptide text is derived from it. [ ]: non-standard residue; d: D form. The star is where a group is joined. Benzoyl(4-SO2NH2) = NS(=O)(=O)c1ccc(C(=O)*)cc1

Legend:
[1] = test system: mixture of hCAIX, hCAXII, hCAVB and hCAII; assay: Pull-down experiment with a mixture of CA isozymes, SDS-PAGE; assay type: binding, human; settings: [CA] = 1.00 μM, Fig. 4
hCAII [2] = biological target: T1, hCAII (Homo sapiens, UniProt P00918); assay: Esterase activity inhibition; assay type: biochemical; settings: from IC50 values
In short: (§1)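 Commercial human CA isozyme at 0.2 μM was run with the inhibitor-peptide conjugate as blocker. The substrate was 50 μM 4-nitrophenyl acetate in Tris buffer (9 mM Tris-HCl, 81 mM NaCl, 10% v/v acetonitrile, 1% v/v DMSO). Nitrophenol formation was followed by absorbance at 400 nm. Each run was done at least in triplicate.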

hCAII [3] = biological target: T1, hCAII; assay type: binding; settings: fluorescence visualization of SDS gel, Fig. 3b and 3c
In short: (§2)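 Excess biotinylated conjugate was loaded onto streptavidin agarose in PBS for 2 h, then washed 3-4 times with PBS and 0.05% PBST. The resin was incubated overnight at 4 °C with hCAII and hCAI, added separately or as a mixture, then washed. It was boiled 10 min at 99 °C in SDS loading buffer with reducing agent and run on SDS-PAGE.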

hCAI [4] = biological target: T2, hCAI (Homo sapiens, UniProt P00915); assay: Esterase activity inhibition; assay type: biochemical
T2 sequence (P00915 whole entry): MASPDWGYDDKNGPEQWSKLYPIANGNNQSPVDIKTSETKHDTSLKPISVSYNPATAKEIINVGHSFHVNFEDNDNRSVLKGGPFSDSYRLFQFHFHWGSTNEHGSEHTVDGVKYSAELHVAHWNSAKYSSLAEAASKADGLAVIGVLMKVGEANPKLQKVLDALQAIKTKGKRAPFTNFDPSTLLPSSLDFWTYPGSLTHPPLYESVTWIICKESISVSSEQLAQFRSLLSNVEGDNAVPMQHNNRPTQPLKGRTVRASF
In short: as §1

hCAI [5] = biological target: T2, hCAI; assay type: binding
In short: as §2

increase of inhibitory activity against hCAII compared to 4-ABS (hCAII [2])	increase of inhibitory activity against hCAI compared to 4-ABS (hCAI [4]; from IC50 values, esterase activity)	specificity in terms of enzymatic inhibitory activity (IC50) (hCAI [4]; hCAI versus hCAII and hCAIX)	pull-down, enzymes tested separately: capturing ability for hCAI (hCAI [5]; [hCA] = 0.57 μM, Fig. 3a, compared with 1, 2 and 7)	pull-down with mixture of ZW700-hCAII and CY3-hCAI: binding to hCAI (hCAI [5]; fluorescence visualization of SDS gel, Fig. 3b and 3c)	Structure (SMILES)	pull-down with mixture of CA isozymes: isozyme captured [1]	pull-down with mixture of ZW700-hCAII and CY3-hCAI: binding to hCAII (hCAII [3])
ca. 17 fold					CC(C)C[C@@H](NC(=O)[C@@H](CC(=O)O)NC(=O)c1ccc(S(N)(=O)=O)cc1)C(=O)N[C@H](CC(=O)O)C(=O)N[C@H](CC(=O)O)C(=O)N[C@H](Cc1c[nH]c2ccccc12)C(N)=O [Compound 7, 4-CBS-dlddw] ({Benzoyl(4-SO2NH2)}-[dD][dL][dD][dD][dW]-NH2)	selective capturing of hCAII	significantly increased binding selectively to hCAII
2.6 fold	30 fold	good specificity for hCAI	greatest capturing ability for hCAI	binds strongly	CC(C)C[C@@H](NC(=O)[C@H](NC(=O)[C@@H](CC(=O)O)NC(=O)[C@H](NC(=O)[C@@H](CC(=O)O)NC(=O)c1ccc(S(N)(=O)=O)cc1)C(C)C)C(C)C)C(N)=O [Compound 9, 4-CBS-dvdvl] ({Benzoyl(4-SO2NH2)}-[dD][dV][dD][dV][dL]-NH2)	selective capturing of hCAII	binds strongly
